Experimental data from ChEMBL document CHEMBL1671701, “Discovery of potent small-molecule inhibitors of multidrug-resistant Plasmodium falciparum using a novel miniaturized high-throughput luciferase-based assay” (Antimicrob Agents Chemother, 2010).
Counter-ions that a name gives are not always drawn.

What was measured:
[1] = Cytotoxicity activity against human HAEC cells after 24 hrs; type: cell-based
Plasmodium falciparum [2] = test: Antiplasmodial activity against Plasmodium falciparum 3D7 infected in RBCs by firefly luciferase reporter gene assay; type: functional, organism-based; conditions: Plasmodium falciparum, 3D7
Summary of the method: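 Sorbitol-synchronised 3D7 expressing firefly luciferase from the HRPII promoter, at 1% late-ring parasitemia and 3% hematocrit in RPMI/albumax II medium. Sixteen 2-fold dilutions from 17 μM to 0.5 nM, 48 h at 37°C under 5% O2/5% CO2/N2. Bright-Glo luminescence is normalised to untreated infected and uninfected-RBC wells. IC50 by four-parameter logistic fit.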

Plasmodium falciparum [3] = test: Antiplasmodial activity against multidrug-resistant Plasmodium falciparum TM90C2B by SYBR Green 1-based fluorescence assay; type: functional, organism-based
Summary of the method: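 Resistant TM90C2B parasites are treated over a dose range and growth is read as SYBR green I fluorescence. IC50 comes from a fit of the log dose-response relationship, as the mean of at least three separate experiments.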

HepG2 = test: Cytotoxicity activity against human HepG2 cells after 24 hrs; type: cell-based; conditions: HepG2, 24 h
Plasmodium falciparum [4] = test: Antiplasmodial activity against Plasmodium falciparum 3D7 by SYBR Green 1-based fluorescence assay; type: functional, organism-based

SMILES | IC50 (Plasmodium falciparum [2]) | also measured
COc1cccc(N(C(C)=O)C2=C(N(C)C)C(=O)c3ccccc3C2=O)c1 | 5.3 nM | IC50 [1]: 11000 nM; IC50 (Plasmodium falciparum [3]): 31 nM; IC50 (HepG2): 13000 nM; IC50 (Plasmodium falciparum [4]): 35 nM
CC(=O)N(C1=C(N(C)C)C(=O)c2ccccc2C1=O)c1cccc(Br)c1 | 32 nM | IC50 (Plasmodium falciparum [3]): 94 nM; IC50 (Plasmodium falciparum [4]): 130 nM
CC(=O)N(C1=C(N2CCOCC2)C(=O)c2ccccc2C1=O)c1ccccc1 | 780 nM | IC50 (Plasmodium falciparum [3]): 530 nM; IC50 (Plasmodium falciparum [4]): 1600 nM
CC(=O)N(C1=C(N(C)C)C(=O)c2ccccc2C1=O)c1cccc(Cl)c1 | 14 nM | IC50 [1]: 45000 nM; IC50 (Plasmodium falciparum [3]): 72 nM; IC50 (HepG2): 5100 nM; IC50 (Plasmodium falciparum [4]): 140 nM
CC(=O)N(C1=C(N(C)C)C(=O)c2ccccc2C1=O)c1ccc(Cl)cc1 | 14 nM | IC50 [1]: 41000 nM; IC50 (HepG2): 8100 nM
CC(=O)N(C1=C(N(C)C)C(=O)c2ccccc2C1=O)c1cccc(F)c1 | 11 nM | IC50 (Plasmodium falciparum [3]): 74 nM; IC50 (Plasmodium falciparum [4]): 110 nM
CC(=O)N(C1=C(N(C)C)C(=O)c2ccccc2C1=O)c1ccc(F)c(F)c1 | 25 nM | IC50 (Plasmodium falciparum [3]): 110 nM; IC50 (Plasmodium falciparum [4]): 170 nM
CC(=O)N(C1=C(N2CCOCC2)C(=O)c2ccccc2C1=O)c1cccc(Cl)c1 | 790 nM | IC50 (Plasmodium falciparum [3]): 510 nM; IC50 (Plasmodium falciparum [4]): 1800 nM
CCNC(=O)N1CCN(CCCC(c2ccc(F)cc2)c2ccc(F)cc2)CC1 [AMPEROZIDE] |  | IC50 [1]: 83000 nM; IC50 (HepG2): 95000 nM
CCCCCC[C@H]1C(=O)O[C@H](C)[C@H](NC(=O)c2cccc(NC=O)c2O)C(=O)O[C@@H](C)[C@@H]1OC(=O)CC(C)C [ANTIMYCIN A] | 2190 nM | 
CN1CCc2cccc3c2[C@H]1Cc1ccc(O)c(O)c1-3 [APOMORPHINE HYDROCHLORIDE] | 373 nM | 
C[C@H]1[C@H](OC(=O)CCC(=O)O)O[C@@H]2O[C@@]3(C)CC[C@H]4[C@H](C)CC[C@@H]1[C@@]24OO3 [ARTESUNATE] | 3.3 nM | 
COc1ccc(CCN2CCC(Nc3nc4ccccc4n3Cc3ccc(F)cc3)CC2)cc1 [ASTEMIZOLE] | 254 nM | 
O=C1C(O)=C([C@H]2CC[C@H](c3ccc(Cl)cc3)CC2)C(=O)c2ccccc21 [ATOVAQUONE] | 0.41 nM | IC50 (Plasmodium falciparum [3]): 12000 nM; IC50 (Plasmodium falciparum [4]): 0.8 nM
N/C(=N\C(=O)c1nc(Cl)c(N)nc1N)NCc1ccccc1 [BENZAMIL HYDROCHLORIDE] | 217 nM | 
CCCCOc1ccc(CC(=O)NO)cc1 [BUFEXAMAC] | 2770 nM | 
CN/C(=N\CCSCc1nc[nH]c1C)NC#N [CIMETIDINE] | > 22800 nM | 
C=C[C@H]1CN2CC[C@H]1C[C@@H]2[C@@H](O)c1ccnc2ccccc12 [CINCHONINE] | 5 nM | 
CCC(=O)O[C@]1(C(=O)CCl)[C@@H](C)C[C@H]2[C@@H]3CCC4=CC(=O)C=C[C@]4(C)[C@@]3(F)[C@@H](O)C[C@@]21C [CLOBETASOL PROPIONATE] | 797 nM | 
Clc1ccc(C(OCCN2CCCCC2)c2ccccc2)cc1 (stereo unspecified) [CLOPERASTINE HYDROCLORIDE] | 4880 nM | 
COc1cccc2c1C(=O)c1c(O)c3c(c(O)c1C2=O)C[C@@](O)(C(=O)CO)C[C@@H]3O[C@H]1C[C@H](N)[C@H](O)[C@H](C)O1 [DOXORUBICIN] |  | IC50 [1]: 13000 nM; IC50 (HepG2): 69000 nM

SMILES | IC50 (Plasmodium falciparum [2]) | also measured
CC[C@H]1CN2CCc3cc(OC)c(OC)cc3[C@@H]2C[C@@H]1C[C@H]1NCCc2cc(OC)c(OC)cc21 [EMETINE DIHYDROCHLORIDE HYDRATE] | 1 nM | 
NC(N)=Nc1nc(CSCC/C(N)=N/S(N)(=O)=O)cs1 [FAMOTIDINE] | > 22800 nM | 
NCCc1c[nH]cn1 [HISTAMINE] | 660 nM | 
CCN(CC)CCNc1ccc(CO)c2sc3ccccc3c(=O)c12 [HYCANTHONE] | 3020 nM | 
C[C@@H]1C[C@H]2[C@@H]3CCC4=CC(=O)C=C[C@]4(C)[C@@]3(Cl)[C@@H](O)C[C@]2(C)[C@@]1(OC(=O)c1ccco1)C(=O)CCl [MOMETASONE FUROATE] | 1510 nM | 
CNC(=C[N+](=O)[O-])NCCSCc1csc(CN(C)C)n1 [NIZATIDINE] | > 22800 nM | 
O=c1ccc2ccccc2[nH]1 [OXYQUINOLINE HEMISULFATE] | 1140 nM | 
N#Cc1ccc2c(c1)N(CCCN1CCC(O)CC1)c1ccccc1S2 [PERICIAZINE] | 6560 nM | 
CCN(CC)CCCC(C)Nc1c2ccc(Cl)cc2nc2ccc(OC)cc12 (stereo unspecified) [QUINACRINE DIHYDROCHLORIDE] | 1 nM | 
C=C[C@H]1CN2CC[C@H]1C[C@@H]2[C@@H](O)c1ccnc2ccc(OC)cc12 [QUINIDINE SULFATE] | 56 nM | 
C=C[C@H]1CN2CC[C@H]1C[C@H]2[C@H](O)c1ccnc2ccc(OC)cc12 [QUININE SULFATE] | 280 nM | 
CNC(=C[N+](=O)[O-])NCCSCc1ccc(CN(C)C)o1 [RANITIDINE HYDROCHLORIDE] | > 22800 nM | 
Cc1ccnc(NS(=O)(=O)c2ccc(N)cc2)n1 [SULFAMERAZINE] | 6 nM | 
CCCc1nc2c(C)cc(-c3nc4ccccc4n3C)cc2n1Cc1ccc(-c2ccccc2C(=O)O)cc1 [TELMISARTAN] | 1610 nM | 
C/N=C(/NC#N)NCCSCc1csc(NC(=N)N)n1 [TIOTIDINE] | > 22800 nM | 
CC(C)C[C@@H]1NC(=O)[C@H](CCCN)NC(=O)[C@H](C(C)C)NC(=O)[C@H](Cc2ccc(O)cc2)N[C@@H](CCC(=O)O)C(=O)N[C@@H](CC(N)=O)C(=O)[C@@H](Cc2ccccc2)NC(=O)[C@H](Cc2ccccc2)NC(=O)[C@@H]2CCCN2C(=O)[C@@H](Cc2ccccc2)NC1=O [TYROTHRICIN] | 0.05 nM | 
CC[C@]1(O)C[C@@H]2CN(CCc3c([nH]c4ccccc34)[C@@](C(=O)OC)(c3cc4c(cc3OC)N(C)[C@H]3[C@@](O)(C(=O)OC)[C@H](OC(C)=O)[C@]5(CC)C=CCN6CC[C@]43[C@@H]65)C2)C1 [VINBLASTINE] | 2 nM | 
CC[C@]1(O)C[C@H]2CN(CCc3c([nH]c4ccccc34)[C@@](C(=O)OC)(c3cc4c(cc3OC)N(C=O)[C@H]3[C@@](O)(C(=O)OC)[C@H](OC(C)=O)[C@]5(CC)C=CCN6CC[C@]43[C@@H]65)C2)C1 [VINCRISTINE] | 1 nM | 
c1cc(CN2CCCCC2)cc(OCCCNc2nc3ccccc3s2)c1 [ZOLANTIDINE DIMALATE] | > 22800 nM | 
c1cc(CN2CCCCC2)cc(OCCCNc2nc3ccccc3s2)c1 [ZOLANTIDINE] |  | IC50 [1]: 75000 nM; IC50 (HepG2): 76000 nM
